According to ChEMBL document CHEMBL2046279, “Trigoflavidols A-C, degraded diterpenoids with antimicrobial activity, from Trigonostemon flavidus” (J Nat Prod, 2012):
Values after ≈ are worked out from the molar mass of the structure shown.

Tests used:
MCF7 = assay: Cytotoxicity against human MCF7 cells by MTT assay; assay type: functional, cell-based
SW480 = assay: Cytotoxicity against human SW480 cells by MTT assay; assay type: functional, cell-based
HL-60 = assay: Cytotoxicity against human HL60 cells by MTT assay; assay type: functional, cell-based
A549 = assay: Cytotoxicity against human A549 cells by MTT assay; assay type: functional, cell-based
SMMC-7721 = assay: Cytotoxicity against human SMMC7721 cells by MTT assay; assay type: functional, cell-based
Staphylococcus aureus [1] = assay: Antimicrobial activity against Staphylococcus aureus after 18 hrs by two-fold dilution method; assay type: functional
Staphylococcus aureus [2] = assay: Antimicrobial activity against Staphylococcus aureus by agar plate punch assay; assay type: functional
Method in brief: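 Compounds dissolved in DMSO at 500 μg/mL; 50 μL placed in a 6 mm well punched in MH agar smeared with test organism suspension (1.5 × 10^9 cfu/mL). Read-out is diameter of the inhibition zone.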

Staphylococcus aureus [3] = assay: Antimicrobial activity against 82 isolates of methicillin-resistant Staphylococcus aureus after 18 hrs by two-fold dilution method; assay type: functional
Staphylococcus aureus [4] = assay: Antimicrobial activity against 8 isolates of methicillin-resistant Staphylococcus aureus after 18 hrs by two-fold dilution method; assay type: functional

Work on `COc1cc2c(cc(OC)c3cc(C)c(O)cc32)oc1=O` [TRIGOFLAVIDOL C] yielded an IC50 (MCF7) greater than 40 µM, an IC50 (SW480) greater than 40 µM and an IC50 (HL-60) greater than 40 µM. The IC50 (A549) was greater than 40 µM, the IC50 (SMMC-7721) was greater than 40 µM and the MIC (Staphylococcus aureus [1]) was greater than 50 µg/mL.

With `COc1cc2c(cc(OC)c3cc(C)c(O)cc32)c(C)c1O` [TRIGONOCHINENE E] the “diameter of the inhibition zone (DIZ)” value (Staphylococcus aureus [2]) was greater than 10 mm, the IC50 (MCF7) was 18.4 µM and the IC50 (SW480) was 20.5 µM. The IC50 (HL-60) was 3.75 µM, the IC50 (A549) was 21 µM and the IC50 (SMMC-7721) was 29 µM. For the same compound, the MIC (Staphylococcus aureus [1]) was greater than 50 µg/mL.

With `COC(=O)[C@@]1(O)[C@@]2(Oc3cc4c(cc(OC)c5cc(C)c(O)cc54)c(C)c3O2)c2c(cc(OC)c3cc(C)c(O)cc23)[C@@]1(C)O` [TRIGOFLAVIDOL B] the “diameter of the inhibition zone (DIZ)” value (Staphylococcus aureus [2]) was greater than 10 mm, the MIC (Staphylococcus aureus [3]) was 3.12 µg/mL (≈ 5.09 µM) and the MIC (Staphylococcus aureus [4]) was 3.12 µg/mL (≈ 5.09 µM). The IC50 (MCF7) was 14.6 µM, the IC50 (SW480) was 15.4 µM and the IC50 (HL-60) was greater than 40 µM. For the same compound, the IC50 (A549) was 17.1 µM, the IC50 (SMMC-7721) was 19.5 µM and the MIC (Staphylococcus aureus [1]) was 1.56 µg/mL (≈ 2.55 µM).

For `CN[C@H](CC(C)C)C(=O)N[C@H]1C(=O)N[C@@H](CC(N)=O)C(=O)N[C@H]2C(=O)N[C@H]3C(=O)N[C@H](C(=O)N[C@H](C(=O)O)c4cc(O)cc(O)c4-c4cc3ccc4O)[C@H](O)c3ccc(c(Cl)c3)Oc3cc2cc(c3O[C@@H]2O[C@H](CO)[C@@H](O)[C@H](O)[C@H]2O[C@H]2C[C@](C)(N)[C@H](O)[C@H](C)O2)Oc2ccc(cc2Cl)[C@H]1O.Cl` [VANCOMYCIN HYDROCHLORIDE], the MIC (Staphylococcus aureus [3]) was 0.78 µg/mL, the MIC (Staphylococcus aureus [4]) was 0.78 µg/mL and the MIC (Staphylococcus aureus [1]) was 1.56 µg/mL.

`Cc1cc2c(cc1O)C1=C(C3=C4C(=CC(=O)c5cc(C)c(O)cc54)C(C)(C)C3=O)C(=O)C(C)(C)C1=CC2=O` [NEOBOUTOMANNIN] gave an IC50 (MCF7) greater than 40 µM, an IC50 (SW480) greater than 40 µM and an IC50 (HL-60) greater than 40 µM. The IC50 (A549) was greater than 40 µM, the IC50 (SMMC-7721) was greater than 40 µM and the MIC (Staphylococcus aureus [1]) was greater than 50 µg/mL.

For `COC(=O)[C@@]1(O)[C@]2(Oc3cc4c(cc(OC)c5cc(C)c(O)cc54)c(C)c3O2)c2c(cc(OC)c3cc(C)c(O)cc23)[C@@]1(C)O` (relative stereo), the “diameter of the inhibition zone (DIZ)” value (Staphylococcus aureus [2]) was greater than 10 mm, the MIC (Staphylococcus aureus [3]) was 6.25 µg/mL (≈ 10.2 µM) and the MIC (Staphylococcus aureus [4]) was 3.12 µg/mL (≈ 5.09 µM). For the same compound, the IC50 (MCF7) was 14.6 µM, the IC50 (SW480) was 15.9 µM and the IC50 (HL-60) was 21.1 µM. It also gave an IC50 (A549) of 19.8 µM, an IC50 (SMMC-7721) of 21.6 µM and an MIC (Staphylococcus aureus [1]) of 1.56 µg/mL (≈ 2.55 µM).
